# In ChEMBL document CHEMBL4368899, “Novel carbohydrate modified berberine derivatives: synthesis and in vitro anti-diabetic investigation” (Medchemcomm, 2019):
# Tests used:
# HepG2 [1] = experiment: Cytotoxicity against human HepG2 cells after 12 hrs by CCK-8 assay; format: cell-based; settings: for IC50: Homo sapiens, HepG2, 12 h; for Activity: human, hepg2, 12 h
# In short: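 Cells were cultured in DMEM/10% heat-inactivated FBS with penicillin/streptomycin at 37 °C, 5% CO2, and harvested with trypsin at 80–90% confluence. They were plated at 1×10^5 cells per mL, and medium was refreshed after 12 h. Cells were treated 12 h with 0.2–625 µg mL⁻¹ compound dissolved in 0.5% DMSO–water. CCK-8 was added for 4 h, then A570 read, correcting for compound colour. IC50 is relative to untreated cells as 100%. n = 3.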
# HepG2 [2] = experiment: Antidiabetic activity in human HepG2 cells assessed as increase in glucose consumption at 5 ug/mL after 48 hrs by glucose oxidase method relative to berberine; format: functional
# In short: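 HepG2 cells were grown in DMEM with 10% heat-inactivated FBS and penicillin/streptomycin. They were seeded at 2×10^5 cells per well and cultured 12 h at 37 °C in 5% CO2. Cells were then exposed to 5.0 µg mL⁻¹ compound for two days. A DMSO solvent control and a blank were run. Glucose was measured by glucose oxidase. Consumption = blank-well glucose minus glucose remaining in treated wells. Means ± SD, n = 8, expressed as % increase over berberine.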
# [3] = Stability of compound in acetonitrile/water at 1:1 ratio at pH 1.5 assessed as compound degradation after 5 hrs by HPLC analysis; format: physicochemical; settings: acetonitrile/water 1:1, pH 1.5; read-out: Drug degradation
# In short: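 Remaining compound after 5 h was quantified by HPLC on a C8 column (250 × 4.6 mm, 5 µm). Elution used 50% acetonitrile in 0.05 mol L⁻¹ aqueous KH2PO4 at 1 mL min⁻¹, with detection at 320 nm.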
# [4] = Aqueous solubility of compound; format: physicochemical; settings: water
degraded at 5 h [3],solubility [4],Compound,IC50 (HepG2 [1]),Activity (HepG2 [1]),Activity (HepG2 [2])
,,COc1ccc2cc3[n+](cc2c1OCc1cn([C@@H]2O[C@H](CO)[C@H](O)[C@H](O)[C@H]2O)nn1)CCc1cc2c(cc1-3)OCO2.[Cl-],59.3 µg/mL,Dose-dependent effect,0.21%
1.8%,1750 µg/mL,COc1ccc2cc3[n+](cc2c1OC)CCc1cc2c(cc1-3)OCO2.[Cl-] [BERBERINE CHLORIDE],53.9 µg/mL,,
0.3%,9000 µg/mL,COc1ccc2cc3[n+](cc2c1OCc1cn([C@H]2O[C@H](CO)[C@@H](O)[C@H](O)[C@@H]2O)nn1)CCc1cc2c(cc1-3)OCO2.[Cl-],72.2 µg/mL,Dose-dependent effect,10.81%
,,COc1ccc2cc3[n+](cc2c1OCc1cn([C@@H]2O[C@H](CO)[C@@H](O)[C@H](O)[C@H]2O)nn1)CCc1cc2c(cc1-3)OCO2.[Cl-],62.9 µg/mL,Dose-dependent effect,2.23%
,,COc1ccc2cc3[n+](cc2c1OCc1cn([C@@H]2O[C@H](CO)[C@@H](O)[C@H]2O)nn1)CCc1cc2c(cc1-3)OCO2.[Cl-],44 µg/mL,Dose-dependent effect,14.83%
,,COc1ccc2cc3[n+](cc2c1OCc1cn([C@@H]2O[C@@H](C)[C@H](O)[C@@H](O)[C@H]2O)nn1)CCc1cc2c(cc1-3)OCO2.[Cl-],49.3 µg/mL,Dose-dependent effect,-3.6%
